# Screening data deposited in PubChem by The Scripps Research Institute Molecular Screening Center.
# Compounds with a hit are over-represented: about 4.3% of the library has one in this group of screens.
# STAT3 inh: IL-6 driven STAT3 reporter inhibitors, primary screen, U3A cells, luciferase, luminescence, MLSCN library. IL-6 STAT3-luciferase reporter; host cell line lacks STAT1. 190,000 compounds, 0.89% hits. inhibition, % at 5.5 µM;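 active = inhibition above the mean inhibition across all screened compounds plus 3 SD, cut at about 44% in these data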;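 also: 0% = DMSO only wells and 100% = 100 µM nifuroxazide control wells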
# STAT3 activator: IL-6 driven STAT3 reporter potentiators, primary screen, U3A cells, luciferase, luminescence, MLSCN library. IL-6 STAT3-luciferase reporter; 100% = signal with IL-6 EC80 alone. activation (% of control), % at 5.6 µM. 190,000 compounds, 0.91% hits. AID 871, 2007;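 active = activation above the screen-wide mean of compound activation plus 3 SD, cut at about 130% in these data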;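 also: 0% = background luminescence of wells with medium and substrate only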
#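 Material: STAT3-luciferase reporter U3A cells. Controls: IL-6-treated wells, 100% activation. Read-out: % activation versus median of IL-6-stimulated wells. Probe or stimulus: IL-6 stimulus at 33 ng/mL final. Timing: compound 1 h, then IL-6 6 h at 37 °C. Signal: reporter luminescence signal.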
# STAT1 blocker: STAT1 signaling inhibitors, primary screen, cell-based, HTS, luciferase reporter; NIH 3T3 STAT1-luciferase reporter, IFN-gamma, luminescence; inhibition, % at 5.5 µM; 200,000 compounds, 0.35% hits;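 active = inhibition above a set limit, the mean inhibition across all tested compounds plus 3 SD, cut at about 34% in these data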;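 also: 0% = IFN-gamma with DMSO and 100% = IFN-gamma with 300 µM nifuroxazide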
# STAT1 activator: STAT1 signaling activators, primary screen, cell-based, HTS, luciferase reporter; activation (% of control), % at 5.5 µM; NIH 3T3 STAT1-luciferase reporter, IFN-gamma, luminescence; 100% = IFN-gamma alone, no compound; 200,000 compounds, 2.6% hits;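 active = activation above the screen-wide mean activation plus 3 SD, cut at about 130% in these data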;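 also: raw ratio to IFN-gamma control signal so 100% means no change and 0% no light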
# * hit, by the source's call; . = no result given.
SMILES,STAT3 inh,STAT3 activator,STAT1 blocker,STAT1 activator
CCC(CC)C(=O)c1c[nH]c(C(=O)N2CCN(c3ccccc3F)CC2)c1,21,87,-3,102
Cc1ccc(/C=N/NC(=O)c2c[nH]c3ccccc23)s1,-18,119,-51,146*
CC1(C)CC(CCC(=O)NC(=S)Nc2ccccc2Cl)C(=O)O1 (stereo unspecified),4,100,-9,106
O=C1C(Cl)=C(NC2CCCCC2)C(=O)N1c1ccc(Cl)cc1,-8,110,-45,141*
O=C1NC(=O)c2cc(NC(=O)C3COc4ccccc4O3)ccc21 (stereo unspecified),35,75,3,97
Cc1ccnc(N=Cc2nc(-c3ccccc3Br)oc2O)c1,13,91,-47,142*
COc1ccc(OCc2cc(-c3ccc(Cl)cc3)no2)cc1,11,92,-6,105
COc1cc(C#N)c(NC(=O)CN2CCC(C(N)=O)CC2)cc1OC,11,94,-2,100
c1ccc(-c2nc3ccccc3[nH]2)nc1,13,92,-40,137*
Clc1ccccc1Cn1nnc(-c2cccs2)n1,-30,128,-45,143*
O=C(O)C1=C[C@@H](c2coc3ccccc3c2=O)C[C@@H](OCCCCO)O1,.,.,-16,116
COc1ccc(OC)c(NC(=O)c2cccnc2Sc2ccccc2)c1,3,96,6,95
COc1ccccc1-c1noc(-c2cccs2)n1,-19,119,-33,130*
Fc1ccc(NC(=S)NNc2ncc(C(F)(F)F)cc2Cl)c(F)c1,62*,49,59*,46
Cc1cc(C(=O)Nc2cccc(C(=O)O)c2)oc1C,87*,31,55*,49
Cc1cc(C)cc(-n2cc[nH]c2=S)c1,6,98,2,98
Cc1ccccc1-c1nc(Cc2ccccc2)no1,10,95,-43,140*
O=C(C1CC1)N1CCN(c2nc3ccccc3s2)CC1,12,90,-34,131*
O=C(CN1C(=O)CCC1=O)Nc1nc(-c2ccc3ccccc3c2)cs1,13,91,-43,138*
CCc1ccc(NC(=S)NC(=O)CC(C)C)cc1,-13,113,-32,129*
CCOc1cc(/C=N/O)ccc1OS(=O)(=O)c1ccc(C)cc1,4,102,5,95
CSc1nc(Cl)cc(Nc2ccc(O)cc2)n1,-4,105,-29,127
O=C1OCC2=C1C(c1ccccc1)CC(=O)N2c1ccccc1 (stereo unspecified),8,99,-8,105
O=c1c2c(nc3cc(-c4ccc(Cl)cc4)[nH]n13)CCS2,-6,101,-8,107
Cc1cccc(C)c1NC(=O)CSc1cc(C(=O)c2nccn2C)c2ccccc2n1,4,95,6,97
SMILES,STAT3 inh,STAT3 activator,STAT1 blocker,STAT1 activator
NNC(=O)c1ccc(O)cc1O,6,94,-4,104
CCn1cnc2cc(NC(=O)c3ccco3)ccc21,6,98,-33,135*
COC(=O)c1ccc(Cn2nc(C)cc2C)cc1,-1,107,-14,113
Cc1ccc(-c2nnc(SCC(N)=O)n2C)cc1,6,100,-8,107
Cc1ccc(S(=O)(=O)c2c(C)nn(C(C)(C)C)c2OC(=O)CC(C)C)cc1,4,97,7,93
COCCn1c(C)cc(C2=NNC(=Nc3ccccc3)SC2)c1C,30,77,-47,143*
Cc1cc(C(=O)COC(=O)c2ccc(Br)o2)c(C)n1C,6,100,-37,135*
CCCCN(C(=O)c1ccc2c(c1)OCO2)c1ccccc1,-3,107,-2,100
c1ccc2[nH]c(-c3ccncc3)nc2c1,15,90,11,88
Cc1cc(C)nc(Nc2nc3ccccc3s2)n1,-61,156*,-36,129*
Cc1ccc(/C=N/Nc2ncc(Cl)cc2Cl)s1,21,88,-27,125
CCCCCCOc1ccc(C(CC(N)=O)C(=O)O)cc1 (stereo unspecified),2,101,-5,103
O=C(c1cc2ncc(Br)cn2n1)N1CCN(C(=O)c2ccco2)CC1,-1,104,-6,106
CCn1cnc2cc(NCc3ccncc3)ccc21,3,99,-2,107
COc1ccc(NC(=O)/C=C/c2ccc(F)cc2)cn1,7,96,-40,136*
CCC(C)(C)NC(=O)Cc1ccc(Cl)cc1,-3,104,-2,102
Cc1ccccc1-n1c(C)nnc1SCC(=O)N1CCc2ccccc2C1,-3,104,6,95
Nc1cc(-c2nn[nH]n2)ccc1F,10,95,5,96
Cc1nccn1CC(=O)N/N=C/c1cccc(O)c1,2,97,-2,102
O=C(NC1CCCCCC1)c1c(O)c2ccccc2[nH]c1=O,10,94,-45,141*
Clc1ccc2nc(-c3ccc4c(c3)OCO4)cn2c1,83*,29,65*,40
Cc1c(C(=O)C(=O)NCc2cccs2)c2ccccc2n1C,23,84,-6,104
Cc1ccc2c(c1)N=C(c1ccc(Cl)cc1)CO2,-6,107,-52,148*
C=CCOc1c(Br)cc(/C=N/Nc2ccc(C(=O)O)cc2)cc1OCC,8,96,-27,124
CSc1ccccc1-c1nnc(-c2ccc(C)cc2)o1,-33,132,-51,146*
SMILES,STAT3 inh,STAT3 activator,STAT1 blocker,STAT1 activator
CCc1ccc(NC(=O)CCn2cccc2)cc1,-4,101,-10,109
COc1ccc(C(=O)N=c2sc3c(C)ccc(OC)c3n2C)cc1,2,106,-46,142*
COC(=O)c1ccc(-c2nc(O)c(C)s2)cc1,-2,103,-1,101
CCn1c(C)nc2cc(C(=O)NNC(=S)NC(=O)c3ccc(OC)cc3)ccc21,10,98,8,92
Clc1ccc(OCCSc2ncccn2)cc1,-7,103,-34,131*
CCN=C1NN=C(c2cc(C)n(Cc3ccco3)c2C)CS1,82*,34,45*,60
COC(=O)c1ccc(C(=O)NC(=S)Nc2ccc3nc(SC)sc3c2)cc1,4,97,-9,108
CCOc1ccc(NC(=O)CC2C(=O)N(c3ccccc3)C(=O)N2CCc2cccs2)cc1 (stereo unspecified),11,89,12,89
Fc1ccccc1CSc1nnc(-c2cccs2)o1,-5,106,-52,146*
CCOC(=O)C1(CCOc2ccccc2)CCN(Cc2cccc3nonc23)CC1,-1,102,8,92
